Series [1] deals with MCF7. As to the kind of experiment: Cell cycle arrest in human MCF7 cells assessed as accumulation at G2/M phase at 1 uM by PI staining based flow cytometry analysis. Format: functional. Particulars: TDE = time-dependent effect. The method in brief:
(§1)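 Cells (1 × 10^5/well) were treated at 1 µM for 24, 48 and 72 h; vehicle was 0.1% v/v ethanol. Cells were trypsinised, fixed in ice-cold 70% ethanol overnight at −20 °C, then stained with PI (50 µg/mL) plus DNase-free RNase A (50 µg/mL) at 37 °C for 30 min. DNA content of 10,000 cells per group was read by flow cytometry at 488 nm.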
For orientation: A flow cytometer gives signals particle by particle.

The subject of series [2] is MCF7. The experiment in a line: Induction of apoptosis in human MCF7 cells assessed as downregulation of survivin expression level at 0.05 to 0.5 uM after 48 to 72 hrs by Western blot analysis. Format: functional, cell-based. The following applies: dose 0.05-0.5 µM, time 48-72 hrs. A digest of the protocol:
(§2)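 MCF-7 cells (1 × 10^5 per flask) were treated at 0.05, 0.1 and 0.5 µM for 48 and 72 h; vehicle was 0.1% v/v ethanol. Lysis was in RIPA buffer with protease and phosphatase inhibitors. Equal protein (BCA) was run on 12% SDS-PAGE and blotted for Mcl-1, Bcl-2 and survivin, with GAPDH as loading control and ECL detection. Three independent experiments.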

The target in series [3] is T1, Tubulin (Homo sapiens) (UniProt P68371+Q9H4B7+P0DPH7+P68366+Q13509+Q71U36+P04350+Q3ZCM7+P07437+P68363+Q9BQE3+Q6PEY2+Q13885+Q9BVA1+Q9BUF5). The experiment in a line: Binding affinity to tubulin in human MCF7 cells assessed as inhibition of tubulin-EBI adduct formation preincubated for 2 hrs followed by EBI addition and measured after 1.5 hrs by Western blotting analysis. The series is classed as cell-based. The following applies: time 3.5 hrs. The method in brief:
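MCF-7 cells (5 × 10^4/well) were incubated overnight, then given vehicle (0.1% v/v ethanol) or compound at 10 µM for 2 h. Selected wells then received EBI (100 µM) for 1.5 h. Cells were washed in ice-cold PBS, lysed in Laemmli buffer and run on SDS-PAGE. Blots were probed for β-tubulin and the β-tubulin–EBI adduct, with GAPDH as loading control. Three independent experiments.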
(Immunoblotting shows a protein as a band on a membrane.)

Series [4] concerns HT-29. The experiment in a line: Antiangiogenic activity in human HT29 cells assessed as reduction in VEGF secretion at 5 uM after 24 hrs by ELISA. Format: functional, cell-based. The method in brief: (§3)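 HT-29 cells at 5 x 10^4 per well, cultured 24 h and then exposed to 5 µM compound. Conditioned medium collected on ice and stored at -80 °C. Cytokines and angiogenic, vascular-injury and chemokine factors measured by multiplex panels with overnight supernatant incubation (Angiogenesis Panel 1 and Vascular Injury Panel 2 same day). Medium undiluted except 1:4 for Vascular Injury Panel 2. Secretion normalised to lysate protein by BCA.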

The species entered for another series is Bos taurus. As to the kind of experiment: Inhibition of bovine brain tubulin polymerization at 10 uM measured at 30 sec interval for 30 mins in presence of GTP by turbidimetry-based spectrophotometric method.
In series [5] the test system is MCF7. The experiment in a line: Cell cycle arrest in human MCF7 cells assessed as accumulation at sub-G1 phase at 1 uM measured after 72 hrs by PI staining based flow cytometry analysis. Format: functional. A digest of the protocol: as §1
In series [6] the test system is MCF7. The experiment in a line: Induction of apoptosis in human MCF7 cells assessed as downregulation of Mcl-1 expression level measured after 48 hrs by Western blot analysis. The series is classed as functional, cell-based. Particulars: dose 0.05-0.5 µM. A digest of the protocol:
as §2

Series [7] deals with MCF7. The experiment in a line: Induction of apoptosis in human MCF7 cells assessed as downregulation of Mcl-1 expression level measured after 72 hrs by Western blot analysis. Format: functional, cell-based. Particulars: dose 0.05-0.5 µM. The method in brief:
as §2

Series [8] relates to HT-29. The experiment in a line: Cell cycle arrest in human HT-29 cells assessed as accumulation at G2/M phase at 1 uM measured after 24 hrs by PI staining based flow cytometry analysis (reference value: 11 %). The series is classed as functional. The method in brief:
as §1

Series [9] deals with UDP-glucuronosyltransferases (UGTs) (Homo sapiens, UniProt O60656+O75310+O75795+P06133+P0DTE4+P0DTE5+P16662+P19224+P22309+P22310+P35503+P35504+P36537+P54855+Q6UWM9+Q9BY64+Q9HAW7+Q9HAW8+Q9HAW9). As to the kind of experiment: Metabolic stability in human liver microsomes assessed as UGT-mediated N-glucuronidation by measuring intrinsic clearance at 3 uM measured up to 45 mins by LC-MS/MS analysis. The following applies: liver microsomes, read-out: CLH. Format: ADME. The method in brief: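 Pooled human liver microsomes (0.5 mg/mL protein final) with alamethicin (25 µg/mg) in 0.1 M phosphate pH 7.4, compound 3 µM final (0.25% DMSO), preincubated 37 °C. Reaction started with UDPGA (1 mM final). Sampled at 0, 5, 15, 30, 45 min into methanol, analysed by LC-MS/MS. Minus-UDPGA control run 45 min. Single incubations; t½ and CLint taken from the elimination rate constant.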

Series [10] relates to HT-29. The experiment in a line: Antiangiogenic activity in human HT29 cells assessed as reduction in IL-1alpha secretion at 5 uM after 24 hrs by ELISA. Format: functional, cell-based. The method in brief: as §3
Series [11] relates to HT-29. As to the kind of experiment: Induction of apoptosis in human HT29 cells assessed as necrotic cells at 1 uM after 24 hrs by Annexin V-FITC and propidium iodide staining based flow cytometry (reference value: 3 %). Format: functional. A digest of the protocol: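 HT-29 cells were treated at 1 µM for 24, 48 and 72 h against an untreated control. Cells were stained with Annexin V in binding buffer (HEPES pH 7.4, NaCl, CaCl2) for 30 min on ice in the dark, washed, resuspended in PI-containing buffer and read at once by flow cytometry. Quadrants: early apoptotic, late apoptotic, necrotic (Annexin V−/PI+).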

Series [12] has as its system MCF7. The experiment in a line: Cell cycle arrest in human MCF7 cells assessed as accumulation at G2/M phase at 1 uM measured after 24 hrs by PI staining based flow cytometry analysis (reference value: 24 %). Format: functional. A digest of the protocol:
as §1

Series [13] deals with T1, Tubulin (Homo sapiens). As to the kind of experiment: Induction of microtubule depolymerization in human MCF7 cells assessed as induction of spindle formation at 10 to 50 nM for 5 hrs by immunofluorescence staining based confocal microscopic analysis. The following applies: dose 10-50 nM. The series is classed as cell-based. A digest of the protocol:
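MCF-7 cells were seeded at 1 × 10^5 cells/mL on chamber slides and treated at 0.01, 0.05 and 0.1 µM. Controls were vehicle (1% v/v ethanol), CA-4 (0.01 µM) and paclitaxel (1 µM). Cells were fixed and stained with anti-α-tubulin-FITC (DM1A) and Alexa Fluor 488, then counterstained with DAPI. Imaging was by confocal microscopy over three separate experiments.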

The test system of series [14] is MCF7. The experiment in a line: Cell cycle arrest in human MCF7 cells assessed as accumulation at G2/M phase at 1 uM measured after 72 hrs by PI staining based flow cytometry analysis (reference value: 24 %). The series is classed as functional. The method in brief:
as §1

The subject of series [15] is MCF7. The experiment in a line: Induction of apoptosis in human MCF7 cells assessed as total apoptotic cells at 1 uM after 48 hrs by Annexin V-FITC and propidium iodide staining based flow cytometry (reference value: 10 %). Format: functional. A digest of the protocol: (§4)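 MCF-7 cells were seeded at 1 × 10^5 cells/mL and treated for 48 h at 0.01, 0.1 and 1 µM; vehicle was 0.1% v/v ethanol. Annexin V staining was done on ice in the dark for 30 min in HEPES/NaCl/CaCl2 binding buffer, followed by PI. Flow cytometry scored early apoptotic (Annexin V+/PI−) and late apoptotic (Annexin V+/PI+) cells; total apoptotic is Annexin V-positive cells.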

Series [16] deals with MCF7. As to the kind of experiment: Induction of apoptosis in human MCF7 cells assessed as late apoptotic cells after 48 hrs by Annexin V-FITC and propidium iodide staining based flow cytometry. The series is classed as functional, cell-based. Particulars: dose 10-1000 nM. The method in brief: as §4

Active and inactive are the calls of the source. The calls are words filed in the database; no cut-off is given here.

Regarding `COc1ccc([C@H]2[C@H](O)C(=O)N2c2cc(OC)c(OC)c(OC)c2)cc1F`, the Activity entry with MCF7 [1] was “Tde”; in the series with MCF7 [5], 15%; in the series with MCF7 [6], “Dose-dependent effect”; in the series on MCF7 [7] it was “Dose-dependent effect”; with HT-29 [8], 52%; in the series on HT-29 [11] it was 8%. In addition, the Activity is 66% in the series with MCF7 [12], 60% in the series with MCF7 [14], 35% in the series on MCF7 [15] and “Dose-dependent effect” in the series on MCF7 [16]. In addition, the outcome in the series on MCF7 [2], on Tubulin (Homo sapiens) [3] and at Tubulin (Homo sapiens) [13] was Active. Besides, the outcome in the series on HT-29 [4] and in the series with HT-29 [10] was inactive. In addition, in the series filed under Bos taurus, the inhibition entry is “Active”. The microsomal CLint at 3 µM in series [9] stood at 14.2 µL/min/mg.

For the origin of these results see ChEMBL document CHEMBL4680165, “β-Lactams with antiproliferative and antiapoptotic activity in breast and chemoresistant colon cancer cells” (Eur J Med Chem, 2020).
